Published values of several laboratories.
Protocols differ between the studies behind these lines.
Matrix: plasma

CO[C@@H]1[C@H](OC(=O)N2CC(CCN3CCOCC3)C2)CC[C@]2(CO2)[C@H]1[C@@]1(C)O[C@@H]1CC=C(C)C  AUC(0-t) (human; subcutaneous, 3.6 mg, single dose, healthy volunteers): 10.4 ng·h/mL
Cc1nc(NC(=O)N2CCC[C@H]2C(N)=O)sc1-c1ccnc(C(C)(C)C(F)(F)F)c1  AUC(0-t) (human; oral, 400 mg, patients): 40700 ng·h/mL
CC(C)(O)c1ccccc1-c1ccc2[nH]c(/C=C/c3ccc(C(F)(F)F)cc3)nc2c1  AUC(0-t) (male human; oral, 120 mg, single dose, fasted): 2820 ng·h/mL
CO[C@H]1CC[C@H](N2C(=O)CNc3ncc(-c4ccc(C(C)(C)O)nc4)nc32)CC1  AUC(0-t) (human; oral, 45 mg, multiple doses, patients): 2080 ng·h/mL
FC(F)(F)c1ccc(CNc2ccc(Cc3c[nH]c4ncc(Cl)cc34)cn2)cn1  AUC(0-t) (human; oral, 600 mg, multiple doses, patients): 13300 ng·h/mL
COc1cc(N2CCC(N3CCN(C)CC3)CC2)ccc1Nc1ncnc(Nc2ccccc2S(=O)(=O)C(C)C)n1  AUC(0-t) (human; oral, 125 mg, multiple doses, patients): 8320 ng·h/mL
CCNCCCNC/C=C\CNCCCNCC  AUC(0-t) (human; intravenous, 200 mg, patients, infusion): 1330 ng·h/mL
COCCOc1cnc2ccn([C@H](C)c3nnc4c(F)cc(-c5cnn(C)c5)cn34)c(=O)c2c1  AUC(0-t) (human; oral, 50 mg, multiple doses, once daily, patients): 6940 ng·h/mL
OC[C@H]1O[C@@H](c2ccc(Cl)c(Cc3ccc(O[C@H]4CCOC4)cc3)c2)[C@H](O)[C@@H](O)[C@@H]1O  AUC(0-t) (human; oral, 25 mg, single dose): 4.31 µM·h
CC(C)n1cc(C#N)c2cc(-n3cc(C(=O)O)cn3)ccc21  AUC(0-t) (human; oral, 100 mg, single dose, fasted, healthy volunteers): 19400 ng·h/mL
C[C@@]1(c2cc(NC(=O)c3ccc(C#N)cn3)ccc2F)C=CSC(N)=N1  AUC(0-t) (human; oral, 3 mg, single dose): 231 ng·h/mL
COc1ccc([C@@H]2CN(C(=O)[C@@H](O)CO)C[C@@]2(C)[C@@H](C)O)cc1OC1CN(c2ccc(C)cn2)C1  AUC(0-t) (human; oral, 30 mg, single dose, healthy volunteers): 5620 ng·h/mL
